Experimental data from ChEMBL document CHEMBL3867483, “Gaining in pan-affinity towards sigma 1 and sigma 2 receptors. SAR studies on arylalkylamines” (Bioorg Med Chem, 2017).

Tests used:
[1] = target: Sigma non-opioid intracellular receptor 1 (Cavia porcellus, UniProt Q60492); experiment: Displacement of [3H]-(+)-pentazocine from sigma 1 receptor in guinea pig cerebral cortex membranes after 120 mins by scintillation counting analysis; parameters: species or system Membrane
[2] = Displacement of [3H]-DTG from sigma 2 receptor in rat liver membranes after 120 mins by scintillation counting analysis; assay type: cell membranes, Membrane
Method in brief: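 Rat liver homogenate (150 μg) incubated 120 min at room temperature with 3 nM [3H]-DTG in 50 mM Tris-HCl pH 8.0. Excess unlabeled (+)-pentazocine masked S1R, and high unlabeled DTG defined nonspecific binding. Compound at 10^-10 to 10^-5 M final, in duplicate. Filtered through PEI-presoaked filtermats and counted by scintillation. IC50 from nonlinear regression, converted to Ki by Cheng-Prusoff; mean ± SEM of three experiments.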

[3] = Selectivity ratio of Ki for sigma 2 receptor in rat liver membranes to Ki for sigma 1 receptor in guinea pig cerebral cortex membranes; assay type: cell membranes
Method in brief: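 Ratio computed as Ki at S2R (rat liver, [3H]-DTG with S1R masked by (+)-pentazocine) divided by Ki at S1R (guinea pig cortex, [3H](+)-pentazocine). Both Ki values come from Cheng-Prusoff conversion of IC50s from 120 min displacement assays, each the mean of three experiments.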

Sequence of Sigma non-opioid intracellular receptor 1 (Q60492 whole entry): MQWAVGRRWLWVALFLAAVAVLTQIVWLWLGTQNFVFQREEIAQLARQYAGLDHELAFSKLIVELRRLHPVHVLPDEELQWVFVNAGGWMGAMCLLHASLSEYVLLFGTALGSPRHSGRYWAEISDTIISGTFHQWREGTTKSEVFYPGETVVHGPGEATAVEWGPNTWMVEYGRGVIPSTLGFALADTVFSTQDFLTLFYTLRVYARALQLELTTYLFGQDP

Ki [1] [µM] | Ki [2] [µM] | Ratio Ki [3] | SMILES
0.076 | 0.068 | 0.89 | COc1ccc(C(C)CCN2CCOCC2)cc1 (racemic)
0.036 | 0.035 | 0.97 | COc1cccc(C(C)CCN2CCCCC2)c1 (racemic)
0.02 | 0.058 | 2.9 | COc1ccc(C(C)CCN2CCCCC2)cc1 (racemic)
0.137 | 0.092 | 0.67 | COc1cccc(C(C)CCN2CCOCC2)c1 (racemic)
0.0015 | 0.05 | 33.3 | CC(CCN1CCCCC1)c1ccc2ccccc2c1 (racemic)
0.239 | 0.864 | 3.62 | COc1cccc(C(C)CCN(C)C)c1 (stereo not given)
– | 0.0438 | 22 | CC(CCN(C)C)c1ccc2ccccc2c1 (racemic)
0.046 | 0.056 | 1.22 | CC(CCN1CCCCC1)c1ccccc1 (racemic)
0.427 | > 1 | – | CC(CCN(C)C)c1ccccc1 (racemic)

Second part, the molecule before the results:

SMILES | Ki [1] [µM] | Ki [2] [µM] | Ratio Ki [3]
COc1ccc(C(C)CCN2CCC(Cc3ccccc3)CC2)cc1 (racemic) | 0.0035 | 0.018 | 5.14
CC(CCN1CCC(Cc2ccccc2)CC1)c1ccccc1 (racemic) | – | 0.0065 | 3.1
COc1cccc(C(C)CCN2CCC(Cc3ccccc3)CC2)c1 (racemic) | 0.0029 | 0.014 | 4.83
CC(CCN1CCOCC1)c1ccc2ccccc2c1 (racemic) | 0.0054 | 0.033 | 6.1
CC(CCN1CCOCC1)c1ccccc1 (racemic) | 0.085 | 0.071 | 1.2
COc1ccc(C(C)CCN(C)C)cc1 (racemic) | 0.116 | 0.255 | 2.2
CC(CCN1CCC(Cc2ccccc2)CC1)c1ccc2ccccc2c1 (racemic) | 0.019 | 0.144 | 7.6
